High-throughput results (PubChem BioAssay)
KCNQ1 act = potentiators or activators of KCNQ1 channel, primary screen, cell-based, thallium flux, high-throughput | 310,000 tested, 0.35% active | CHO-K1 KCNQ1, thallium flux FluxOR fluorescence; hits give high values | Potassium voltage-gated channel subfamily KQT member 1 (Homo sapiens), P51787 | B-score at 10 µM | AID 2648, 2010;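 active = fluorescence ratio B-score, a plate-corrected score, at least three library SD, with initial intensity B-score within 5 SD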
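assay system = CHO-K1 cells stably expressing KCNQ1 | medium = assay buffer, equal DMSO in all wells | timing = 37 °C overnight plating, 90-min dark dye load, 20-min compound pretreatment | measured by = kinetic FluxOR thallium fluorescence, 10-s 1-Hz baseline, 110-s post-stimulus read | measure = fluorescence change relative to baseline, converted to B score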
KCNK9 inh = KCNK9 potassium channel inhibitors, primary screen, HEK293 cells, thallium flux. Potassium channel subfamily K member 9 (Homo sapiens), Q9NPC2. FluxOR thallium flux fluorescence; hits give low values. B-score at 10 µM. 310,000 tested, 1.2% active. AID 488922, 2010;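 active = ratio B-score over 3 SD below the library mean, with starting fluorescence within 5 SD of its mean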;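 note: negative B-score means less thallium flux so channel inhibition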
hERG rescue = hERG rescue from dofetilide block, primary screen, cell-based, CHO-hERG, FluxOR thallium flux, dofetilide IC70; dofetilide IC70 present; activation (rescue from dofetilide block), less the hit threshold, % at 10 µM; 310,000 tested, 0.51% active; AID 1511, 2009;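 active = activation above the mean of controls blocked by dofetilide plus 5 SD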;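 note: thallium influx through hERG after potassium depolarization seen as dye fluorescence rise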
KCNQ1 block = inhibitors of human KCNQ1 channel, primary screen, cell-based, thallium flux, high-throughput; Potassium voltage-gated channel subfamily KQT member 1 (Homo sapiens), P51787; CHO-K1 KCNQ1, FluxOR thallium flux fluorescence; hits give high values; B-score at 10 µM; 310,000 tested, 1.3% active; AID 2642, 2010;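 active = compounds whose thallium flux B-score, printed positive for inhibition, exceeds three library SD while starting fluorescence stays within three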;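 note: channel opened by potassium depolarization with thallium stimulus after 20 min compound exposure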
KCNK3 inh = human KCNK3 channel inhibitors, primary screen, CHO cells, FluxOR thallium flux, B-score | 340,000 tested, 0.84% active | B-score at 10 µM | AID 602410, 2012 | FluxOR fluorescence; hits give low values | Potassium channel subfamily K member 3 (Homo sapiens), O14649;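 active = B-score under library mean minus 4 SD, starting fluorescence ratio at most library mean plus 5 SD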;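 note: more negative B-score means stronger inhibition of thallium flux through KCNK3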
Target sequence (O14649 whole entry, looked up): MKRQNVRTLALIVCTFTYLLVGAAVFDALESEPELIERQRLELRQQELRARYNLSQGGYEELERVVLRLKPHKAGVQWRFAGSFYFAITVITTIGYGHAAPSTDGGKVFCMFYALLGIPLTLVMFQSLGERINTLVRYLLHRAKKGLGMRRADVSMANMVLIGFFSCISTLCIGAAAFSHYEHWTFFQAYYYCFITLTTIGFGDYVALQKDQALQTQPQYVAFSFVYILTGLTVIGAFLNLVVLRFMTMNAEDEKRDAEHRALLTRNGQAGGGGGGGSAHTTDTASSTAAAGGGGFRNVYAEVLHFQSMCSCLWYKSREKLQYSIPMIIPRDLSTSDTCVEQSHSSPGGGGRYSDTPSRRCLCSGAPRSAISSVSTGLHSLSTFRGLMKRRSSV
KCNQ1 block val = KCNQ1 potassium channel inhibitors, confirmation, cell-based, Tl flux, duplicate; shares compounds with KCNQ1 block; KCNQ1 cell line, FluxOR thallium flux fluorescence; inhibition, % at 10 µM; 1,600 tested, 93% active;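 active = primary screen active, with duplicate mean exceeding buffer control mean plus 3 SD of buffer wells, cut at about 28% in these data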;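 note: 0% = buffer control ratio and 100% = XE991 inhibitor control ratio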
CHO Tl flux = thallium flux effects in parental CHO cells, counter-screen for KCNQ1 inhibitor project, cell-based, Tl flux; shares compounds with KCNQ1 block; fluorescence ratio (Tl flux) at 10 µM; AID 588366, 2011; 1,600 tested, 21% active; parental CHO-K1, FluxOR thallium flux fluorescence ratio; hits give low values; zero means no signal rise above baseline;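 active = mean of duplicate thallium-flux fluorescence ratios in parental host cells more than 5 SD below the buffer control mean, cut at about 0.38 in these data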;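 note: ratio is peak minus minimum fluorescence divided by baseline fluorescence; actives read low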
KCNQ1 APC inh = KCNQ1 channel inhibitors, confirmation, orthogonal assay, cell-based, automated electrophysiology; KCNQ1-CHO cells, automated patch clamp current; 490 tested, 20% active; shares compounds with KCNQ1 block; calls only at 10 µM; AID 624120, 2012;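 active = KCNQ1 current drop exceeding 3 SD of negative control wells, seen in both duplicate runs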;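 note: steady state current during a 2 s step from -80 to +40 mV; negative values mean current inhibition and positive values mean potentiation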
KCNQ2 spec = KCNQ2 channel inhibition, selectivity assay for KCNQ1 inhibitor project, cell-based; shares compounds with KCNQ1 block; KCNQ2 cells, FluxOR thallium flux fluorescence; inhibition, % at 10 µM; 1,600 tested, 71% active;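 active = mean percent inhibition of the KCNQ2 thallium signal more than 5 SD above the buffer-only control wells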;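 note: KCNQ2 expressed in CHO cells; 0% = buffer control wells and 100% = XE-991 inhibitor control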
KCNQ1 KCNE1 spec = KCNQ1/KCNE1 channel inhibition, selectivity assay for KCNQ1 inhibitor project, CHO-K1 cells, thallium flux, FluxOR; shares compounds with KCNQ1 block; FluxOR thallium flux fluorescence; inhibition, % at 10 µM; 1,600 tested, 77% active;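 active = mean percent inhibition of duplicate wells above the buffer-only control mean plus 3 SD of those controls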;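 note: 0% = buffer only wells and 100% = XE-991 inhibitor control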
KCNK9 block conf = KCNK9 potassium channel inhibitors, confirmation, HEK293 cells, thallium flux, duplicate | inhibition, % at 10 µM | 4,900 tested, 43% active | FluxOR thallium flux fluorescence | shares compounds with KCNK9 inh;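 active = thallium signal inhibited by more than 5 SD of the compound-free buffer control wells, on both duplicate plates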;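 note: 0% = assay buffer control wells without compound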
Kir21 sel = mouse Kir2.1 channel inhibition, confirmation, selectivity assay for KCNK9 modulator project, cell-based, HEK293, thallium flux. shares compounds with KCNK9 inh. 4,900 tested, 4% active. inhibition, % at 10 µM. Kir2.1 cells, FluxOR thallium flux fluorescence. AID 492993, 2010;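 active = thallium signal drop more than 5 SD beyond the mean of the no-compound control wells, seen in both duplicate plates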;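 note: signal is fluorescence rise after thallium addition divided by baseline fluorescence; plate controls were assay buffer only for no effect and full block by chlorpromazine control for full effect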
HEK293 Tl ctr = thallium flux in non-induced HEK293 cells, confirmation, counter-screen for KCNK9 inhibitor project, cell-based, second counter screen, non-induced KCNK9-HEK293. shares compounds with KCNK9 inh. FluxOR thallium flux. inhibition, % at 10 µM. 4,900 tested, 40% active. AID 492997, 2010;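 active = thallium signal drop beyond 5 SD of the untreated control mean, on both duplicate plates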;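 note: plate controls were buffer only IC0 wells for no effect and SID17386958 at its maximal inhibitory level for full effect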
Starred values were filed as active, the others as inactive. An excerpt weighted towards active compounds, which were near 3.1% of everything screened.

`CCOC(=O)C1CCN(Cc2coc3c(Cl)cc(Cl)cc3c2=O)CC1` gave KCNQ1 act inactive, KCNK9 inh inactive, hERG rescue -10, KCNQ1 block inactive, KCNK3 inh inactive, KCNK9 block conf inactive, Kir21 sel inactive and HEK293 Tl ctr inactive.
Screening Cn1ncc(Cl)c1C(=O)N1CCN(c2ccc(Cl)c(Cl)c2)CC1 returned KCNQ1 act inactive, KCNK9 inh -10*, hERG rescue -20, KCNQ1 block 12*, KCNK3 inh inactive, KCNQ1 block val 120*, CHO Tl flux 0.43, KCNQ1 APC inh inactive, KCNQ2 spec 98%*, KCNQ1 KCNE1 spec 87%*, KCNK9 block conf 42%*, Kir21 sel inactive and HEK293 Tl ctr 26%*.
`Clc1ccc(-c2cc3ccccc3nc2N2CCOCC2)cc1` gave KCNQ1 act inactive, KCNK9 inh inactive, hERG rescue -14, KCNQ1 block 11*, KCNK3 inh inactive, KCNQ1 block val 130*, CHO Tl flux 0.47, KCNQ2 spec 98%*, KCNQ1 KCNE1 spec 182%*, KCNK9 block conf inactive, Kir21 sel inactive and HEK293 Tl ctr 28%*.
Screening COc1ccccc1CCNC(=O)c1cc(COc2cccc(C(F)(F)F)c2)on1 returned KCNQ1 act inactive, KCNK9 inh inactive, hERG rescue -2, KCNQ1 block 7*, KCNK3 inh inactive, KCNQ1 block val 100*, CHO Tl flux 0.45, KCNQ1 APC inh inactive, KCNQ2 spec 88%*, KCNQ1 KCNE1 spec 98%*, KCNK9 block conf inactive, Kir21 sel inactive and HEK293 Tl ctr inactive.
For Clc1ccccc1-c1ccc(CN2CCN(c3ccccc3)CC2)o1 the results were KCNQ1 act inactive, KCNK9 inh inactive, hERG rescue -5, KCNQ1 block inactive, KCNK3 inh inactive, KCNK9 block conf inactive, Kir21 sel inactive and HEK293 Tl ctr inactive.
COc1ccc(C(C)=O)cc1CSc1ccc2c(c1)OCCO2 was read as KCNQ1 act inactive, KCNK9 inh inactive, hERG rescue -10, KCNQ1 block inactive, KCNK3 inh inactive, KCNK9 block conf inactive, Kir21 sel inactive and HEK293 Tl ctr inactive.
`Cc1cc(NC(=O)c2cc(-c3ccccn3)nc3ccc(Br)cc23)no1` gave KCNQ1 act inactive, KCNK9 inh inactive, hERG rescue -8, KCNQ1 block inactive and KCNK3 inh inactive.
`CCC(=O)Nc1ccc(N2CCN(C(=O)c3ccco3)CC2)c(Cl)c1` gave KCNQ1 act inactive, KCNK9 inh inactive, hERG rescue -5, KCNQ1 block inactive and KCNK3 inh inactive.
Screening Cc1cc(C)c(C#N)c(SCC(=O)CC(=O)OC(C)C)n1 returned KCNQ1 act inactive, KCNK9 inh inactive, hERG rescue -8, KCNQ1 block inactive and KCNK3 inh inactive.
Cc1ccc(-n2c(-c3ccccc3)c[n+]3c2CCc2ccccc2-3)c(C)c1 was read as KCNQ1 act inactive, KCNK9 inh -13*, hERG rescue -27, KCNQ1 block 15*, KCNK3 inh -9.9*, KCNQ1 block val 98*, CHO Tl flux 0.38*, KCNQ2 spec 95%*, KCNQ1 KCNE1 spec 34%*, KCNK9 block conf 46%*, Kir21 sel 64%* and HEK293 Tl ctr 36%*.
`CCCCn1c(=O)[nH]c(=O)c2c1nc(CN1C(=O)c3ccccc3S1(=O)=O)n2CCC` gave KCNQ1 act inactive, KCNK9 inh inactive, hERG rescue -4, KCNQ1 block inactive and KCNK3 inh inactive.
COc1cccc(S(=O)(=O)N2CCN(Cc3ccc4c(c3)OCO4)CC2)c1 was read as KCNQ1 act inactive, KCNK9 inh inactive, hERG rescue -9, KCNQ1 block inactive, KCNK3 inh inactive, KCNK9 block conf inactive, Kir21 sel inactive and HEK293 Tl ctr inactive.
Screening CCCCN1C(=O)/C(=C2\SC(N3CCCCC3)=NC2=O)c2ccccc21 returned KCNQ1 act inactive, KCNK9 inh inactive, hERG rescue -14, KCNQ1 block inactive and KCNK3 inh inactive.
`Cc1ccccc1Nc1nc(NCc2ccco2)c2ccccc2n1` gave KCNQ1 act inactive, KCNK9 inh -12*, hERG rescue -25, KCNQ1 block 14*, KCNK3 inh -14*, KCNQ1 block val 162*, CHO Tl flux 0.37*, KCNQ2 spec 115%*, KCNQ1 KCNE1 spec active, KCNK9 block conf 54%*, Kir21 sel 85%* and HEK293 Tl ctr 40%*.
